# EBV gp42 block – blocks Epstein-Barr virus glycoprotein 42 binding | Q1HVG2 | Fluorescence polarization binding assay, mP read-out | inhibition, % (tested at 21.74 µM) | 220,000 tested, 0.42% active | AID 1085; in the data active = inhibition above about 50%
# Target sequence (Q1HVG2 whole entry, looked up): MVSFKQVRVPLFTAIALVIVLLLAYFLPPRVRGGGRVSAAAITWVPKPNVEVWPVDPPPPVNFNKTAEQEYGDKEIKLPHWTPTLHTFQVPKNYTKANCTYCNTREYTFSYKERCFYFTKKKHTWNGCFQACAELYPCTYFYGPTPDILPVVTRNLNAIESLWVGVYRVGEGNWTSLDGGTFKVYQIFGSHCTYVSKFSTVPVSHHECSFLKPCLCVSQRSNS
# CHOP inh – CHOP inhibition in unfolded protein response | AID 2732 | inhibition, % at 10 µM | 220,000 tested, 3.8% active | CHO-K1 CHOP-promoter luciferase, tunicamycin-induced, 15-18 h;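 active = compounds that reduced the stress-induced luciferase reporter signal by more than about 70% of percent inhibition, limit read from the data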;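 note: 0% = tunicamycin plus vehicle and 100% = wells without tunicamycin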
# MPTP inh – inhibitors of mitochondrial permeability transition pore. isolated mouse mitochondria, Ca2+ swelling absorbance, 30 min. inhibition, % at 10 µM. AID 602449. 360,000 tested, 1.4% active;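 active = inhibition of 50% or more, scaled per plate between neutral and stimulator controls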;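 note: 0% = DMSO wells given calcium and 100% = 1 mM EGTA wells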
# TbMetRS inhib – Trypanosoma brucei MetRS inhibition; purified T. brucei MetRS, ATP depletion, Kinase-Glo luminescence; inhibition, % at 11.9 µM; 360,000 tested, 0.4% active; AID 624268;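 active = inhibition above a per-plate cutoff of the control wells' mean inhibition plus 3 SD, cut at about 5.5% in these data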;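 note: 0% = DMSO wells median and 100% = median of wells with control inhibitor compound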
#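 Material – parasite MetRS enzyme · Medium – HEPES-MgCl2-KCl buffer plus DTT, spermine, BSA, pyrophosphatase · Reagent – ATP, methionine and E. coli bulk tRNA substrates · Times – 15 min enzyme-compound preincubation, 2 h reaction, 10 min detection, 25 °C · Measured by – luminescence of leftover ATP · Evaluation – percent inhibition relative to median high and low control wells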
# WT yeast gro inh – growth inhibition of WT yeast, mitochondrial fusion screen; mitochondrial fusion phenotypic screen, WT strain; inhibition, % at 10 µM; 190,000 tested, 2.1% active; AID 1362; in the data active = inhibition above about 58%; tested in S. cerevisiae
# NR3A LBD binder – NR3A (human) ligand-binding domain modulation | Tm shift relative to glycine control, % at 25 µM | NR3A LBD differential scanning fluorimetry, Tm shift; 0% = protein alone, 100% = glycine-bound protein | 340,000 tested, 2.5% active | AID 1259313;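 active = melting temperature shift of at least 10% of the positive control shift, at one fixed dose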
# The depositor's hits bear a star; . = no result given. Most compounds without a hit are left out; they make up all but 6.4% or so of the library.
SMILES,EBV gp42 block,CHOP inh,MPTP inh,TbMetRS inhib,WT yeast gro inh,NR3A LBD binder
Cc1ccccc1CSc1nc2n(n1)C(c1cccs1)C1=C(CCCC1=O)N2 (stereo not given),-12,78*,-1,-1,-7,-10
CCn1c2ccccc2c2cc(NC(=O)CSc3nnc(-c4ccc(OC)c(OC)c4)n3N)ccc21,-13,42,0,-2,-1,-1
O=C1c2cccc3cc([N+](=O)[O-])cc(c23)C(=O)N1/N=C/c1ccc(O)cc1O,96*,47,5,0,.,-1
C(=N\N1CCN(c2ccccn2)CC1)/c1cccc2ccccc12,-2,-9,6,0,.,-3
CCOC(=O)c1sc(=S)n(CC)c1NC(=O)c1ccccc1C,-2,2,5,0,.,0
CCOc1cccc(NC(=O)C2CC(=O)N(C)C(=Nc3cccc(F)c3)S2)c1 (stereo not given),0,91*,3,0,55,.
CC(C)(C)c1ccc(/C=C/C(=O)NC2=NCCS2)cc1,-24,82*,3,-1,72,12*
CC(=O)c1cccc(NC(=O)CSCc2ccccc2)c1,-5,-25,2,-1,10,-2
Cc1cc2[nH]c3c(c[n+](C)c4ccccc34)c2cc1C,-19,-171,-3,2,40,-1
O=C(O)c1cc(N/N=C/c2ccc(-c3ccccc3)cc2)ccc1Cl,.,.,4,0,.,-3
O=C(CNC(=O)C1CCCCC1)NCCCO,-12,-10,0,-1,-10,2
CC(C)c1ccc(C(C(=O)NC2CCCCC2)N(C(=O)c2ccccn2)c2cccnc2)cc1 (stereo not given),-15,19,-2,0,4,-3
O=C1NC(=O)/C(=C/c2ccc(-c3cc(C(=O)O)ccc3Cl)o2)S1,.,.,0,1,.,-5
CC(NC(=O)C(=O)NCc1cccs1)c1ccccc1 (stereo not given),.,.,1,0,.,-1
CCCn1nc(NC(=O)COC)c2cc3cc(C)ccc3nc21,.,.,-1,-1,.,1
CCOc1ccc(-n2c(N)c(-c3nc4ccccc4[nH]3)sc2=S)cc1,-5,81*,-3,1,-21,-1
CCc1ccc(N2CC(C(=O)N/N=C/c3cccc([N+](=O)[O-])c3)CC2=O)cc1 (stereo not given),-14,83*,2,-2,-10,-6
Cc1cc(C(=O)N2CCCC(C(=O)c3ccc(Oc4ccccc4)cc3)C2)n[nH]1 (stereo not given),.,.,-1,0,.,0
Cn1c(C(=O)NCCc2c[nH]c3ccccc23)cc2sccc21,11,.,0,-1,17,16*
CC(=O)c1ccc(NS(=O)(=O)c2ccccc2)cc1,-16,38,1,0,-7,1
COc1cc2c(cc1NC(=O)C(C)Sc1ccc(NC(C)=O)cc1)oc1ccccc12 (stereo not given),-13,11,7,0,44,16*
O=C(Nc1nnc(C2=COCCO2)o1)c1ccc(Cl)cc1,-4,10,-1,1,60*,-6
Cc1ccccc1N1Cc2ccccc2C1=O,.,.,3,0,.,.
N#CC1(NC(=O)CSc2nc3ccccc3s2)CCCCC1,.,.,1,0,.,2
COc1ccc(NC(=O)c2ccc(-c3ccc([N+](=O)[O-])cc3)o2)cc1OC,9,25,3,0,16,14*
SMILES,EBV gp42 block,CHOP inh,MPTP inh,TbMetRS inhib,WT yeast gro inh,NR3A LBD binder
CCC(C)N(NC(C)=O)c1nc(Cl)nc(NC(C)(C)C)n1 (stereo not given),-9,-11,1,-2,11,0
Cc1cc(Br)ccc1NC(=S)NCCc1ccccc1,.,.,7,0,.,-5
O=C(c1ccccc1)c1ccc2nc(-c3ccc(NC(=O)c4ccccc4F)cc3)[nH]c2c1,-20,58,-5,-1,38,18*
CC(C)NCC(O)COc1ccc(Br)cc1 (stereo not given),-16,16,-4,0,-1,0
Cc1nc(-c2ccccc2)sc1C(=O)Nc1ccc(S(N)(=O)=O)cc1,.,.,0,0,.,12*
CN1CCc2cc3c(c4c2[C@H]1[C@H](O)c1ccccc1-4)OCO3,59*,6,0,0,34,-1

# Assay outcomes: PubChem, several laboratories
